In ChEMBL document CHEMBL3763084, “Design and synthesis of substituted pyrido[3,2-d]-1,2,3-triazines as potential Pim-1 inhibitors” (Bioorg Med Chem Lett, 2016):
The source made the active and inactive calls. The rule behind the calls is not given here.

Experiments:
LNCaP = test: Antiproliferative activity against human LNCAP cells after 96 hrs by MTT assay; format: functional, cell-based
[1] = Antiproliferative activity against human PC3 cells after 96 hrs by MTT assay; format: functional, cell-based; conditions: PC-3, 96 h
[2] = molecular target: T1, Serine/threonine-protein kinase pim-1 (Homo sapiens, UniProt P11309); test: Inhibition of Pim 1 (unknown origin) after 50 mins by HTRF method
[3] = molecular target: T1, Serine/threonine-protein kinase pim-1; conditions: PC-3, 10 uM
[4] = molecular target: T1, Serine/threonine-protein kinase pim-1; conditions: PC-3, 10 uM; remark: listed apart in the source
[5] = molecular target: T1, Serine/threonine-protein kinase pim-1; conditions: PC-3, 10 uM; remark: listed apart in the source
PC-3 = test: Effect on PIM1 expression in human PC3 cells at 5 to 20 uM after 24 hrs by western blot analysis; format: functional, cell-based
Method in brief: (§1)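 PC-3 cells were exposed for 24 h to the test compound at 0, 5, 10 or 20 μM, with DMSO as the negative control and a reference Pim-1 inhibitor at 10 μM. Lysates were analysed by western blot for BAD phospho-Ser112, 4E-BP1 phospho-Thr37/46, c-Myc and total Pim-1.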

[6] = molecular target: T1, Serine/threonine-protein kinase pim-1; test: Inhibition of Pim1 in human PC3 cells assessed as decrease in BAD phosphorylation at Ser112 residue after 24 hrs by western blot analysis; format: cell-based; conditions: PC-3; method in brief: as §1
[7] = molecular target: T1, Serine/threonine-protein kinase pim-1; test: Inhibition of Pim1 in human PC3 cells assessed as decrease in 4E-BP1 phosphorylation at Thr37/46 residue after 24 hrs by western blot analysis; format: cell-based; conditions: PC-3; method in brief: as §1
[8] = molecular target: T1, Serine/threonine-protein kinase pim-1; test: Inhibition of Pim1 in human PC3 cells assessed as decrease in c-Myc level at 5 to 20 uM after 24 hrs by western blot analysis; format: cell-based; conditions: PC-3; method in brief: as §1

SMILES | IC50 (LNCaP) [µM] | IC50 [1] [µM] | IC50 [2] [µM] | further results
CCN1CCN(c2ccc3nnnc(Nc4cccc(OC(F)(F)F)c4)c3n2)CC1 | 14.3 | 16.9 | 2.04 | 
CN1CCC(CNc2ccc3nnnc(Nc4cccc(OC(F)(F)F)c4)c3n2)CC1 | 17.3 | 15.8 | 1.87 | 
OCCNc1ccc2nnnc(Nc3cccc(OC(F)(F)F)c3)c2n1 | 42.9 | > 100 | 2.1 | 
COc1ccc2nnnc(Nc3cccc(OC(F)(F)F)c3)c2n1 |  |  | 2.02 | 
CN1CCC(CNc2ccc3ncc(-c4cccc(OC(F)(F)F)c4)n3n2)CC1 [SGI-1776] | 6.85 | 4.86 |  | inhibition [3]: Active; inhibition [4]: Active; inhibition [5]: Active
CC1CCCCN1c1ccc2nnnc(Nc3cccc(OC(F)(F)F)c3)c2n1 (stereo not given) |  |  | 1.31 | 
CN1CCN(c2ccc3nnnc(Nc4cccc(OC(F)(F)F)c4)c3n2)CC1 | 20.3 | 24 | 0.6 | 
FC(F)(F)Oc1cccc(Nc2nnnc3ccc(N4CCC(N5CCCCC5)CC4)nc23)c1 | 4.9 | 5.58 | 2.47 | 
FC(F)(F)Oc1cccc(Nc2nnnc3ccc(N4CCC(N5CCCC5)CC4)nc23)c1 | 10.7 | 8.16 | 1.05 | Activity (PC-3): inactive; inhibition [6]: Dose-dependent effect; inhibition [7]: Dose-dependent effect; inhibition [8]: Active
FC(F)(F)Oc1cccc(Nc2nnnc3ccc(NCC4CCNCC4)nc23)c1 | 11.5 | 8.32 | 0.8 | 
FC(F)(F)Oc1cccc(Nc2nnnc3ccc(N4CCOCC4)nc23)c1 | 31 | 41 | 1.45 | 
CC(C)N1CCN(c2ccc3nnnc(Nc4cccc(OC(F)(F)F)c4)c3n2)CC1 | 10.7 | 13.8 | 1.08 | 
FC(F)(F)Oc1cccc(Nc2nnnc3ccc(Cl)nc23)c1 | 8.62 | 5.99 | > 10 | 
CCCCOc1ccc2nnnc(Nc3cccc(OC(F)(F)F)c3)c2n1 |  |  | > 10 | 
CC1CCN(c2ccc3nnnc(Nc4cccc(OC(F)(F)F)c4)c3n2)CC1 |  |  | > 10 | 
FC(F)(F)Oc1cccc(Nc2nnnc3ccc(N4CCCC4)nc23)c1 | > 100 | > 100 | > 10 | 
CCOc1ccc2nnnc(Nc3cccc(OC(F)(F)F)c3)c2n1 | > 100 | > 100 | > 10 | 
FC(F)(F)Oc1cccc(Nc2nnnc3ccc(N4CCNCC4)nc23)c1 | 8.51 | 11.5 | 0.69 | 
CC(C)(C)OC(=O)N1CCC(CNc2ccc3nnnc(Nc4cccc(OC(F)(F)F)c4)c3n2)CC1 | > 100 | > 100 | > 10 | 
